# Published values pooled from the literature.
# Organism: Staphylococcus aureus
SMILES,test,test system,conditions,endpoint,value
CCOC(=O)C1=C(C)N2NC(c3ccccc3O)N(C(Cc3c[nH]c4ccccc34)C(=O)O)C2=NC1c1ccc(Cl)cc1 (centres unmarked),microbial killing,,drug-resistant strain,MBC,100 µg/mL
O=C(O)c1cn(C2CC2)c2cc(N3CCNCC3)c(F)cc2c1=O,microbial growth,SG511,"5 µg/mL, 20 h",inhibition zone,25 mm
COC(=O)c1cc(-c2cccc(NC(=S)Nc3ccc(C)cc3)c2)on1,"microbial growth, broth dilution",ATCC29213,,MIC,> 64 µg/mL
CC(=O)Oc1cccc2c1[nH]c1c(C3=C[C@@]4(OC(C)=O)CC/C=C\CCCCN5CC[C@@H]3[C@]3(C[C@@H]6/C=C\CCCCN6[C@H]34)C5)nccc12,microbial killing,MRSA,drug-resistant strain,MFC,> 20 µg/mL
COC(=O)c1cc(-c2cccc(NC(=O)Nc3cccc(Cl)c3)c2)on1,"microbial growth, broth dilution",ATCC29213,,MIC,> 64 µg/mL
CC1(C)CC[C@]2(C(=O)O)CC[C@]3(C)C(=CC[C@@H]4[C@@]5(C)CC[C@H](O)C(C)(C)[C@@H]5CC[C@]43C)[C@@H]2C1,microbial growth,USA300,,MIC,256 µg/mL
CN[C@H](CC(C)C)C(=O)N[C@H]1C(=O)N[C@@H](CC(N)=O)C(=O)N[C@H]2C(=O)N[C@H]3C(=O)N[C@H](C(=O)N[C@H](C(=O)O)c4cc(O)cc(O)c4-c4cc3ccc4O)[C@H](O)c3ccc(c(Cl)c3)Oc3cc2cc(c3O[C@@H]2O[C@H](CO)[C@@H](O)[C@H](O)[C@H]2O[C@H]2C[C@](C)(N)[C@H](O)[C@H](C)O2)Oc2ccc(cc2Cl)[C@H]1O,"microbial killing, broth dilution",ATCC6538,,MBC,2 µM
COc1ccc(-c2nc3ccccc3[nH]2)cc1OC,"microbial growth, broth dilution",ATCC43300 MRSA,drug-resistant strain,MIC,256 µg/mL
COC(=O)c1cc(-c2cccc(NC(=S)Nc3ccc(F)cc3)c2)on1,"microbial growth, broth dilution",ATCC29213,,MIC,> 64 µg/mL
C=CCn1c(-c2ccc(Cl)cc2)nc2ccccc21,"microbial growth, broth dilution",ATCC43300 MRSA,drug-resistant strain,MIC,128 µg/mL
COC(=O)c1cc(-c2cccc(NC(=O)Nc3cccc(F)c3)c2)on1,"microbial growth, broth dilution",ATCC29213,,MIC,> 64 µg/mL
Cc1ccc2nc(-c3ccc([N+](=O)[O-])cc3)n(Cc3ccc(Cl)cc3)c2c1,"microbial growth, broth dilution",ATCC43300 MRSA,drug-resistant strain,MIC,8 µg/mL
COC(=O)c1cc(-c2cccc(NC(=O)Nc3ccc(C(F)(F)F)cc3)c2)on1,"microbial growth, broth dilution",ATCC29213,,MIC,8 to 16 µg/mL
Fc1cccc(Cl)c1-c1nc2ccccc2[nH]1,"microbial growth, broth dilution",ATCC43300 MRSA,drug-resistant strain,MIC,128 µg/mL
COC(=O)c1cc(-c2cccc(NC(=S)Nc3ccc(F)c(Cl)c3)c2)on1,"microbial growth, broth dilution",ATCC29213,,MIC,> 64 µg/mL
CC1(C)S[C@@H]2[C@H](NC(=O)[C@H](N)c3ccccc3)C(=O)N2[C@H]1C(=O)O,"microbial growth, well diffusion",ATCC25923,60000 µg/mL,inhibition zone,35 mm
CCOc1ccc(-c2nc3ccccc3[nH]2)cc1,"microbial growth, broth dilution",ATCC43300 MRSA,drug-resistant strain,MIC,512 µg/mL
O=C(O)c1cn(C2CC2)c2cc(N3CCNCC3)c(F)cc2c1=O,microbial killing,,,MBC,0.019 µg/mL
CCOc1ccc(-c2nc3ccccc3n2Cc2ccccc2)cc1,"microbial growth, broth dilution",ATCC43300 MRSA,drug-resistant strain,MIC,64 µg/mL
O=C(Sc1cccccc1=O)c1ccccc1,"microbial growth, broth dilution",ATCC29213,,MIC80,13.2 µM
